# How the values were obtained:
# [1] = melting temperature; fluorescence melt of hairpins on a sequencing array, two-state fit, raised by 9.35 °C to match UV melts; settings: sodium 0.088 M
# Outline: (§1)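 Cy3 signals were normalised both to pre-quench Cy3 and to control constructs. They came from library hairpins carrying annealed Cy3 and quencher oligos on a sequenced MiSeq flow cell, imaged in 50 mM Na-HEPES pH 8.0, 25 mM NaCl, in 2.5 °C steps up to 60 °C. Bootstrapped two-state fits gave melting temperature and folding enthalpy, and four replicates were combined by inverse variance. Fitted temperatures were then raised by 9.35 °C to match UV melts.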
# [2] = folding enthalpy; higher = less favourable; fluorescence melt of hairpins on a sequencing array, two-state fit; settings: sodium 0.088 M
# Outline: as §1
Sequence,Tm [1],folding enthalpy [2]
GCACGGGGAAACCCGTAC (.(((((....))))).),41.7 °C,-13.2 kcal/mol
GCACGTCGAAAGACTGC (((.(((....)))))),56.5 °C,-27.5 kcal/mol
GCACGTGGAAACACACGC ((..(((....)))..)),37.8 °C,-21.3 kcal/mol
GCACGTGGAAACACATGC (((.(((....))).))),45.1 °C,-31.9 kcal/mol
GCACGTGGAAACACGTAC (.(((((....))))).),44.1 °C,-14.2 kcal/mol
GCACTACGAAAGTACTGC (((.(((....))).))),37.6 °C,-26.9 kcal/mol
GCACTCACGAAAGTGTGC (((..(((....)))))),48.7 °C,-23 kcal/mol
GCACTCGAAAGAGACTGC ((((((....)))..))),34.6 °C,-17 kcal/mol
GCACTCGAAAGAGCCTGC ((((((....)))..))),27.8 °C,-12.9 kcal/mol
GCACTCGAAAGAGGTGC ((((((....))).))),54.4 °C,-29.1 kcal/mol
GCACTCGAAAGAGTCTGC ((((((....)))..))),40.1 °C,-19.2 kcal/mol
GCACTCGAAAGAGTGTGC ((((((....)))..))),63.8 °C,-20.1 kcal/mol
GCACTCGGAAACGGGTGC ((((.((....)).)))),59.5 °C,-51.6 kcal/mol
GCACTGCGAAAGCAAGGC ((..(((....)))..)),47.5 °C,-17.8 kcal/mol
GCACTGCGAAAGCATAGC ((..(((....)))..)),35.6 °C,-15.3 kcal/mol
GCACTGCGAAAGCATGGC ((..(((....)))..)),44.8 °C,-17.4 kcal/mol
GCACTGCGAAAGCCTTGC (((..((....))..))),36.6 °C,-21.9 kcal/mol
GCACTGCGAAAGCTGAGC ((.(.((....)).).)),49.2 °C,-20.5 kcal/mol
GCACTGCGAAAGCTGCGC ((.(.((....)).).)),57.1 °C,-22.5 kcal/mol
GCACTGGAAACAGTGC ((((((....)))))),65.2 °C,-38.3 kcal/mol
GCACTGGCGAAAGCCTGC (((..(((....)))))),44.3 °C,-12.1 kcal/mol
GCACTTACGAAAGTATGC (((..(((....)))))),30.3 °C,-18.1 kcal/mol
GCACTTCGAAAGAATGC (((.(((....)))))),41.5 °C,-31.2 kcal/mol

Sequence,Tm [1],folding enthalpy [2]
GCACTTGCGAAAGCATGC (((..(((....)))))),38.6 °C,-10.8 kcal/mol
GCACTTGGAAACGAGTGC (((((.(....).))))),54.1 °C,-54.9 kcal/mol
GCAGAACGAAAGTTTTGC (((.(((....))).))),52.1 °C,-40.9 kcal/mol
GCAGAAGGAAACTTTTGC (((.(((....))).))),37 °C,-31.2 kcal/mol
GCAGAATCGAAAGATTGC (((..(((....)))))),34.6 °C,-21.1 kcal/mol
GCAGACACGAAAGTGTGC (((..(((....)))))),46.8 °C,-15.3 kcal/mol
GCAGACGAAAGTCACTGC ((((((....)))..))),39.5 °C,-18.6 kcal/mol
GCAGACGAAAGTCCTTGC ((((((....)))..))),32.5 °C,-12.3 kcal/mol
GCAGACGAAAGTCTTTGC ((((((....)))..))),37.1 °C,-14.4 kcal/mol
GCAGACGGAAACACCTGC ((((..(....)..)))),28.6 °C,-18.1 kcal/mol
GCAGAGAAATCTGC (((((....))))),50.6 °C,-23.1 kcal/mol
GCAGAGCGAAAGCACCGC ((.(.((....)).).)),45.4 °C,-14.2 kcal/mol
GCAGAGCGAAAGCACGGC ((.(.((....)).).)),55.1 °C,-20.9 kcal/mol
GCAGAGCGAAAGCATTGC (((..((....))..))),49.9 °C,-17.3 kcal/mol
GCAGAGCGAAAGCCGTGC (((..((....))..))),42.1 °C,-16.4 kcal/mol
GCAGAGCGAAAGCGTTGC (((..((....))..))),62 °C,-19.4 kcal/mol
GCAGAGCGAAAGCTAGGC ((..(((....)))..)),50.7 °C,-16.4 kcal/mol
GCAGAGTCGAAAGACTGC (((..(((....)))))),48.7 °C,-16.7 kcal/mol
GCAGATACGAAAGTATGC (((..(((....)))))),36.5 °C,-22.3 kcal/mol
GCAGATCGAAAGATATGC (((.(((....))).))),54.7 °C,-36.7 kcal/mol
GCAGATGAAAATCTGC ((((((....)))))),59.9 °C,-39 kcal/mol
GCAGATGGAAACATCTAC (.(((((....))))).),34.7 °C,-19.1 kcal/mol
GCAGATGGAAACATCTGC (((((((....))))))),67.1 °C,-37.5 kcal/mol

Sequence,Tm [1],folding enthalpy [2]
GCAGATGGAAACGTCTGC (((((.(....).))))),53.2 °C,-45.2 kcal/mol
GCAGCAACGAAAGTTTGC (((..(((....)))))),35.8 °C,-17.1 kcal/mol
GCAGCACGAAAGTGATGC (((.(((....))).))),69 °C,-36.2 kcal/mol
GCAGCAGGAAACTGCCGC ((.((((....)))).)),50.5 °C,-27.8 kcal/mol
GCAGCAGGAAACTGCTAC (.(((((....))))).),44.7 °C,-13.4 kcal/mol
GCAGCAGGAAACTGTTGC (((.(((....))).))),52.1 °C,-52.3 kcal/mol
GCAGCCGAAAGGCCTGC ((((((....))).))),61.3 °C,-25.5 kcal/mol
GCAGCCGAAAGGCCTTGC ((((((....)))..))),35.7 °C,-10.6 kcal/mol
GCAGCCGAAAGGCTTGC ((((((....))).))),62 °C,-15.3 kcal/mol
GCAGCCGAAAGGCTTTGC ((((((....)))..))),42.2 °C,-10.2 kcal/mol
GCAGCCGGAAACGACCGC ((.(.((....)).).)),31.2 °C,-20.9 kcal/mol
GCAGCCGGAAACGGCCGC ((.((((....)))).)),58.9 °C,-17.2 kcal/mol
GCAGCGCCGAAAGGCTGC (((..(((....)))))),53.9 °C,-14.7 kcal/mol
GCAGCGCGAAAGCGTAGC ((..(((....)))..)),56.4 °C,-15.9 kcal/mol
GCAGCGCGAAAGCTATGC (((..((....))..))),45.2 °C,-16.8 kcal/mol
GCAGCGGGAAACCACCGC ((.(.((....)).).)),39.8 °C,-14.2 kcal/mol
GCAGCTCGAAAGAGGTGC (((.(((....))).))),67.5 °C,-29.4 kcal/mol
GCAGCTGGAAACAGTTGC (((.(((....))).))),53.1 °C,-51.6 kcal/mol
GCAGGACGAAAGTCATGC (((.(((....))).))),66.3 °C,-37.9 kcal/mol
GCAGGAGGAAACCCCTGC (((((.(....).))))),50.9 °C,-41.4 kcal/mol
GCAGGAGGAAACTCCCAC (..((((....))))..),25.8 °C,-16.8 kcal/mol
GCAGGCCCGAAAGGGTGC (((..(((....)))))),41.9 °C,-13.1 kcal/mol
GCAGGCGAAAGCCAGTGC ((((((....)))..))),49.5 °C,-18.9 kcal/mol

Sequence,Tm [1],folding enthalpy [2]
GCAGGCGAAAGCCATTGC ((((((....)))..))),42.7 °C,-13.2 kcal/mol
GCAGGCGAAAGCCCTTGC ((((((....)))..))),38.9 °C,-11.9 kcal/mol
GCAGGCGCGAAAGCGTGC (((..(((....)))))),49.4 °C,-13.3 kcal/mol
GCAGGCGGAAACACCCGC ((.((.(....).)).)),36.1 °C,-12.6 kcal/mol
GCAGGCGGAAACGTCTGC ((((.((....)).)))),63.1 °C,-35.3 kcal/mol
GCAGGGCGAAAGCAATGC (((..((....))..))),59.9 °C,-24.1 kcal/mol
GCAGGGCGAAAGCCACGC ((..(((....)))..)),52.2 °C,-15.2 kcal/mol
GCAGGGCGAAAGCCGAGC ((..(((....)))..)),50.1 °C,-14.9 kcal/mol
GCAGGGCGAAAGCCTAGC ((..(((....)))..)),55.2 °C,-18.9 kcal/mol
GCAGGGCGAAAGCGCCGC ((.(.((....)).).)),52.6 °C,-15.7 kcal/mol
GCAGGGCGAAAGCTCAGC ((.(.((....)).).)),48.3 °C,-18.4 kcal/mol
GCAGGGCGAAAGCTCGGC ((.(.((....)).).)),59.2 °C,-20.6 kcal/mol
GCAGGGGAAACCCTGC ((((((....)))))),68.1 °C,-34.9 kcal/mol
GCAGGGGGAAACCCCCAC (..((((....))))..),33.1 °C,-9.57 kcal/mol
GCAGGGGGAAACCCTTGC (((.(((....))).))),52.2 °C,-30.8 kcal/mol
GCAGGGGGAAACCTCTGC ((((.((....)).)))),55 °C,-39.1 kcal/mol
GCAGGTGGAAACACCCGC ((.((((....)))).)),50 °C,-23.4 kcal/mol
GCAGGTGGAAACACTTGC (((.(((....))).))),51.5 °C,-35.2 kcal/mol
GCAGGTGGAAACGCCTGC (((((.(....).))))),61.8 °C,-46.6 kcal/mol
GCAGTACCGAAAGGTTGC (((..(((....)))))),43.3 °C,-20.4 kcal/mol
GCAGTAGGAAACCACTGC (((((.(....).))))),48.2 °C,-29.2 kcal/mol
GCAGTAGGAAACTACCAC (..((((....))))..),19.6 °C,-6.77 kcal/mol
